# Measured values gathered from unrelated publications.
# Lines come from different studies, so protocols differ.
# Medium: plasma
Compound,test system,setting,Cmax
CC(=O)N(C)[C@H]1CCN(C(=O)c2cnc3c(c2)C[C@](C)(c2ccc(F)cc2)N3)C1,male human,"oral, 15 mg, multiple doses, once daily, steady state",333 nM
COc1ccc(-c2c(Nc3ccccn3)[nH]c3c(C4=CCCCC4)c(-c4ccccc4)nn3c2=O)cc1,human,"oral, 100 mg once daily, multiple doses, patients",3490 ng/mL
CC(C)n1c(C2CCNCC2)nc2c([N+](=O)[O-])c(Br)c(Br)cc21,human,"oral, 50 mg, patients",33.6 ng/mL
OC[C@H]1O[C@@H](c2cc(Cc3ccc(C4CC4)cc3)c(Cl)c3c2CCO3)[C@H](O)[C@@H](O)[C@@H]1O,human,"oral, 0.3 mg, single dose, fed",3.74 ng/mL
C=CC(=O)NC1CCN(c2ncc3ncnc(Nc4ccc(Oc5ccc6c(c5)ncn6C)c(C)c4)c3n2)CC1,male human,"intravenous, 100 µg, single dose, healthy volunteers",0.583 nM
Cc1cc(-c2nccc3c2ccn3CC(=O)Nc2ccc(-c3cnccn3)cn2)ccn1,human,"oral, 7 mg, single dose",57.4 nM
O=C(COc1ccc(Cl)cc1)NC12CC(c3nnc([C@H]4C[C@@H](OC(F)(F)F)C4)o3)(C1)C2,human,"oral, 260 mg, multiple doses, once daily, steady state, healthy volunteers",18600 nM
COc1ccc2c(c1)CN(C(=O)CCN1CCC(Cc3ccccc3)CC1)CC[S@@+]2[O-],male human,"intravenous, 0.01 mg/kg, healthy volunteers",21.9 ng/mL
